Source: PubChem BioAssay
An excerpt weighted towards active compounds, which were near 2.9% of everything screened.
S100A4 inh HTS = inhibitors of S100A4-myosin IIA peptide binding, primary screen, biochemical, fluorescence polarization, TAMRA-MyoIIA peptide | Protein S100-A4 (Homo sapiens), P26447 | inhibition, % at 10.7 µM | hit rate 0.14% among 360,000 | AID 652163, 2013;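 active means mean inhibition of at least 70% across replicates, with every replicate also reaching that level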
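assay system = human S100A4 monomer with TAMRA-labelled myosin IIA peptide | also added = labelled myosin peptide probe, 5 nM | incubation = 5 min between mix addition and reading | control set = DMSO and TFP controls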
SIRT5 inh = SIRT5 desuccinylase inhibitors, primary screen, biochemical, fluorescence imaging, single point, set 5. inhibition, % at 15 µM. AID 652115, 2013. Purified SirT5, succinyl-peptide AMC, trypsin-coupled fluorescence. hit rate 1.1% among 330,000. NAD-dependent protein deacylase sirtuin-5, mitochondrial (Homo sapiens), Q9NXA8; in the data active means inhibition above about 15%
ERAP1 HTS inh = human ERAP1 aminopeptidase inhibitors, primary screen, biochemical, single point, plate reader; Endoplasmic reticulum aminopeptidase 1 (Homo sapiens), Q9NZ08; hit rate 0.15% among 340,000; inhibition, % at 10.7 µM; recombinant ERAP1, Leu-AMC fluorescence, 60 min;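 active means mean replicate inhibition of at least 30%, or all replicates individually reaching that 30% level; inactive means mean below 30% and not every replicate reaching it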;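 further: 0% = neutral control wells and 100% = L-leucinethiol positive control wells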
Target sequence (Q9NZ08 whole entry, looked up): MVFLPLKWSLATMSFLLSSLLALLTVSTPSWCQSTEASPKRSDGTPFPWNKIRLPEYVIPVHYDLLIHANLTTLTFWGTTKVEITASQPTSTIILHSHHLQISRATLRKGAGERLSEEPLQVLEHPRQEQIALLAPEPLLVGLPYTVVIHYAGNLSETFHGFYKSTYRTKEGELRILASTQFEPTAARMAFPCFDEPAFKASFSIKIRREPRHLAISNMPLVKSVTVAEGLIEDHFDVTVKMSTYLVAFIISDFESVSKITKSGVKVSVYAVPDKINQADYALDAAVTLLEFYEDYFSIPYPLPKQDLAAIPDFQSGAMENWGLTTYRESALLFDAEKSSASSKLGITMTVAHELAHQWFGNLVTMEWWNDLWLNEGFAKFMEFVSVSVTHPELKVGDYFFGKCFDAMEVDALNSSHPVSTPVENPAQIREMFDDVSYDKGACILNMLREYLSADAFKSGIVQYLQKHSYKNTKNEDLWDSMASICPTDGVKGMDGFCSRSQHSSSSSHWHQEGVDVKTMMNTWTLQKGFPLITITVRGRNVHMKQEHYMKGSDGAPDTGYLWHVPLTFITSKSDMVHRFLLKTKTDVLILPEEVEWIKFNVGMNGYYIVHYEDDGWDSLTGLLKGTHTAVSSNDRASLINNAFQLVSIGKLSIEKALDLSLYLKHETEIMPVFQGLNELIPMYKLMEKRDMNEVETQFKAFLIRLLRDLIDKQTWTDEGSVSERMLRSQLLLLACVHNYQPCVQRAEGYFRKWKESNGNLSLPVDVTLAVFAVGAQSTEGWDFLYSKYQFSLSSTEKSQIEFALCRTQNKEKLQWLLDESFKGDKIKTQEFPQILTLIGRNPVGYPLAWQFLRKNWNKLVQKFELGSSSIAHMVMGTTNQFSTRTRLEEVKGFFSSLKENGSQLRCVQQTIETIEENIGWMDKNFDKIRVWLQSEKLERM
DENV2 CPE = inhibitors of DENV2 cytopathic effect, primary screen, cell-based, plate reader, single concentration; AID 651640, 2012; CPE inhibition, % at 9.99 µM; hit rate 1.7% among 350,000; DENV2-infected cells, cytopathic effect rescue; in the data active means CPE inhibition above about 20%, passing the limit was not always enough; tested in BHK-21 cells;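 further: 0% = median of neutral control wells and 100% = median of positive control wells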
Numbers without * were called inactive; . = no result given.

SMILES	S100A4 inh HTS	SIRT5 inh	ERAP1 HTS inh	DENV2 CPE
CC(C)(C)S(=O)N1Cc2cc(C(=O)NCc3ccc4c(c3)OCO4)nc(-c3cccc(-c4cc5ccccc5o4)c3)c2[C@H]1CCO (some centres undefined)	-22.0	9.1	0.3	1.0
COc1ccc2c3c([nH]c2c1)[C@@H](CO)N(Cc1nccs1)CC31CN(Cc2ccncc2)C1	12.8	-0.5	-3.2	54.2*
CC(C)(C)S(=O)N1Cc2cc(C(=O)NCc3ccc4c(c3)OCO4)nc(-c3cccc(-c4cccc(F)c4)c3)c2[C@@H]1CCO (some centres undefined)	-21.9	2.4	-1.2	23.9*
Cc1ccc(S(=O)(=O)Nc2ccc3c(c2)CC(=O)N([C@H](C)CO)C[C@@H](C)[C@@H](CN(C)S(=O)(=O)c2ccc(C)cc2)O3)cc1	-9.4	10.8	-2.2	-1.9
C[C@H]1CN([C@@H](C)CO)C(=O)c2cc(/C=C/c3ccccc3)cnc2O[C@H]1CN(C)C	5.0	-20.9	-1.1	0.5
COc1ccc2c3c([nH]c2c1)[C@@H](CO)N(Cc1nccs1)CC31CN(Cc2cccnc2)C1	12.7	-6.8	1.0	-6.3
COc1ccc2c3c([nH]c2c1)[C@H](CO)N(C(C)=O)CC31CN(C(=O)c2cccc(F)c2)C1	.	.	.	83.5*
COc1ccc(-n2nnnc2C2(C)CCC(=O)N2Cc2ccccc2)cc1 (centres undefined)	-13.5	-0.5	1.0	63.4*
COc1ccc2c3c([nH]c2c1)[C@@H](CO)N(C(=O)c1ccccc1)CC31CCN(C)CC1	3.5	3.8	-0.5	31.0*
COC(=O)[C@H]1[C@H](CO)[C@H]2Cn3c(cccc3=O)[C@H]2N1C(=O)C1CCCC1	-11.7	-4.1	-1.2	15.5
CCNC(=O)C[C@H]1C=C[C@@H](NS(=O)(=O)c2ccc(C)cc2)[C@@H](CO)O1	-3.2	-2.5	0.2	-2.6
CCC(=O)N1CC2(CCN(Cc3ccccc3Cl)CC2)c2c([nH]c3cc(OC)ccc23)[C@@H]1CO	-10.0	5.9	-0.5	23.6*
CC1(c2nnnn2Cc2ccccc2)CCC(=O)N1CCOc1ccccc1 (centres undefined)	-4.8	.	2.5	92.1*
COc1ccc(NC(=O)Nc2ccc3c(c2)CC(=O)N([C@H](C)CO)C[C@H](C)[C@@H](CN(C)Cc2ccc(C(=O)Nc4ccccc4N)cc2)O3)cc1	-3.1	.	0.3	-1.4
C[C@H](CO)N1C[C@H](C)[C@H](CN(C)S(=O)(=O)c2ccc(F)cc2)Oc2ccc(NC(=O)Cc3ccccc3)cc2C1=O	-0.5	2.2	-2.6	4.3
Cc1ccc(S(=O)(=O)Nc2ccc3c(c2)CC(=O)N([C@H](C)CO)C[C@H](C)[C@H](CN(C)S(=O)(=O)c2ccc(Cl)cc2)O3)cc1	.	.	.	-6.6
Cc1noc(C)c1S(=O)(=O)N(C)C[C@H]1Oc2ccc(NC(=O)C3CCCCC3)cc2CC(=O)N([C@H](C)CO)C[C@H]1C	10.1	0.8	0.2	-8.1
COc1ccc2c3c([nH]c2c1)[C@@H](CO)N(C(=O)c1ccc(F)cc1)CC31CN(Cc2cccnc2)C1	-32.2	2.3	-2.8	6.8
Cc1ccc(S(=O)(=O)Nc2ccc3c(c2)CC(=O)N([C@@H](C)CO)C[C@@H](C)[C@H](CN(C)S(=O)(=O)c2ccc(Cl)cc2)O3)cc1	.	.	.	48.6*
